# Data: ChEMBL document CHEMBL1139690, “Comparison between two classes of selective EP(3) antagonists and their biological activities” (Bioorg Med Chem Lett, 2006)
# What was measured:
# [1] = biological target: Prostaglandin E2 receptor EP2 subtype (Homo sapiens, UniProt P43116); assay: Binding affinity to EP2 receptor
# [2] = biological target: T1, Prostaglandin E2 receptor EP3 subtype (Homo sapiens, UniProt P43115); assay: Binding affinity to EP3 receptor
# T1 sequence (P43115 whole entry): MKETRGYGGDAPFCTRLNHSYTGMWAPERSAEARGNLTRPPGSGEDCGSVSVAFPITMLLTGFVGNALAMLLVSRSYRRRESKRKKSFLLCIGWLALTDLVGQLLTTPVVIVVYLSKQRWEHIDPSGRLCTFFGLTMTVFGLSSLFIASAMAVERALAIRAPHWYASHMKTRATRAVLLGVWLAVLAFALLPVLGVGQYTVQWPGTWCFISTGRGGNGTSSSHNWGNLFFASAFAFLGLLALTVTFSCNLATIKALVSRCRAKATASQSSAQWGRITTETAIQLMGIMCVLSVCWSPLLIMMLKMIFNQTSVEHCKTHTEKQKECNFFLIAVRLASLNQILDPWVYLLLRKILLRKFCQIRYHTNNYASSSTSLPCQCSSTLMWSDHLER
# Rattus norvegicus [3] = assay: Concentration in carrageenan-induced hyperalgesic rat at 5 mg/kg, po, 1 hr postdose; assay type: functional
# [4] = Clearance in Sprague-Dawley rat at 10 mg/kg, po and 5 mg/kg, iv; assay type: ADME, organism-based; settings: in vivo
# Thromboxane A2 receptor = biological target: T2, Thromboxane A2 receptor (Homo sapiens, UniProt P21731); assay: Binding affinity to TP receptor
# T2 sequence (P21731 whole entry): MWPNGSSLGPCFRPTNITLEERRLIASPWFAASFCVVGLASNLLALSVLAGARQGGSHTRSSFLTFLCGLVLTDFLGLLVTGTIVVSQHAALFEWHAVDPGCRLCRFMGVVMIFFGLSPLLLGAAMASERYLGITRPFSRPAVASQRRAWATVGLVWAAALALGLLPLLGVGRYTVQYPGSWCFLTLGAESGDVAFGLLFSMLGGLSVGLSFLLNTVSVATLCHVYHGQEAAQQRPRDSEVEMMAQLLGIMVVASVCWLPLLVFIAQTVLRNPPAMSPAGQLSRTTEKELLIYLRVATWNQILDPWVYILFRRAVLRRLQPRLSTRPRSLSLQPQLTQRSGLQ
# [5] = biological target: Prostaglandin F2-alpha receptor (Homo sapiens, UniProt P43088); assay: Binding affinity to FP receptor
# [6] = Bioavailability in Sprague-Dawley rat at 10 mg/kg, po and 5 mg/kg, iv; assay type: ADME, organism-based; settings: in vivo
# [7] = Half life in Sprague-Dawley rat at 10 mg/kg, po and 5 mg/kg, iv; assay type: ADME, organism-based; settings: in vivo
# [8] = biological target: T1, Prostaglandin E2 receptor EP3 subtype; assay: Binding affinity to EP3 receptor in presence of HSA
# Rattus norvegicus [9] = assay: Antiinflammatory activity against carrageenan-induced paw edema in po dosed rat; assay type: functional
# [10] = biological target: T3, Prostaglandin D2 receptor (Homo sapiens, UniProt Q13258); assay: Binding affinity to DP receptor
# T3 sequence (Q13258 whole entry): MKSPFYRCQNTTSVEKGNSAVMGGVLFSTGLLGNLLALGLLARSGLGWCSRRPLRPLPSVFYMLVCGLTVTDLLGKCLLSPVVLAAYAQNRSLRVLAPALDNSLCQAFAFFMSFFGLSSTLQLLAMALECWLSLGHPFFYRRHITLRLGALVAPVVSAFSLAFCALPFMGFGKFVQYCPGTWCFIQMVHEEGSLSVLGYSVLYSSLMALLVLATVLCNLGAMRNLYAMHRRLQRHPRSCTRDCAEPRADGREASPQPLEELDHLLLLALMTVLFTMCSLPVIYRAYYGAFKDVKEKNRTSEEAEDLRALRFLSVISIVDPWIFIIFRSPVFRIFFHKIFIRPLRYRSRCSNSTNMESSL
# [11] = Cmax in Sprague-Dawley rat at 10 mg/kg, po and 5 mg/kg, iv after 30 mins; assay type: ADME, organism-based; settings: in vivo
# Rattus norvegicus [12] = assay: Effect on carrageenan-induced paw hyperalgesia in po dosed rat; assay type: functional
# Prostacyclin receptor = Prostacyclin receptor (Homo sapiens, UniProt P43119); assay: Binding affinity to IP receptor
# [13] = biological target: T4, Prostaglandin E2 receptor EP1 subtype (Homo sapiens, UniProt P34995); assay: Binding affinity to EP1 receptor
# T4 sequence (P34995 whole entry): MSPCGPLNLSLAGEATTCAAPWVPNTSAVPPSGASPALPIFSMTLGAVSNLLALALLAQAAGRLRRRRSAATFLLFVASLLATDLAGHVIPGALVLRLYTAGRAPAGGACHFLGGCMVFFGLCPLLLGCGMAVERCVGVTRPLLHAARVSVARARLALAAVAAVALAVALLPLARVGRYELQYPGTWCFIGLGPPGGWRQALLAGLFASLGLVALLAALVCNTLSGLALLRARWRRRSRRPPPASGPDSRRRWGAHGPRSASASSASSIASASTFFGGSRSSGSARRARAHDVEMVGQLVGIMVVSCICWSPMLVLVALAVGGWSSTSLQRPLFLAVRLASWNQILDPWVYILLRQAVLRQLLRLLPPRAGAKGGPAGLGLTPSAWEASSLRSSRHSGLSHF
# [14] = biological target: Prostaglandin E2 receptor EP4 subtype (Homo sapiens, UniProt P35408); assay: Binding affinity to EP4 receptor
# Rattus norvegicus [15] = assay: Concentration in carrageenan-induced hyperalgesic rat at 10 mg/kg, po, 1 hr postdose; assay type: functional
# In short: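 Young 100 g rats from the hyperalgesia model given 10 mg/kg po in 0.5% methocel as sodium salts; plasma concentration measured 1 h post-dosing, at the time hyperalgesia was assessed.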
# [16] = Metabolism in human hepatocytes; assay type: ADME, cell-based, Hepatocyte; settings: read-out: Activity
# [17] = biological target: T5, Prostaglandin E2 receptor EP3 subtype (Homo sapiens) (UniProt P43115); assay: Antagonistic activity at EP3 receptor assessed as inhibition of cAMP production in HEK EBNA cells; assay type: functional, cell-based; settings: HEK293-EBNA, filed as antagonist
# T5 sequence (whole entry): T1 sequence (P43115 whole entry)
# [18] = Stability in rat hepatocytes after 3 hrs; assay type: ADME, cell-based, Hepatocyte; settings: read-out: Stability
# In short: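 Incubation with rat hepatocytes for 3 h; percentage of parent compound recovered intact.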
# [19] = Cmax in Sprague-Dawley rat at 10 mg/kg, po and 5 mg/kg, iv after 1 hr; assay type: ADME, organism-based; settings: in vivo
# Prostaglandin E2 receptor EP2 subtype, sequence (P43116 whole entry): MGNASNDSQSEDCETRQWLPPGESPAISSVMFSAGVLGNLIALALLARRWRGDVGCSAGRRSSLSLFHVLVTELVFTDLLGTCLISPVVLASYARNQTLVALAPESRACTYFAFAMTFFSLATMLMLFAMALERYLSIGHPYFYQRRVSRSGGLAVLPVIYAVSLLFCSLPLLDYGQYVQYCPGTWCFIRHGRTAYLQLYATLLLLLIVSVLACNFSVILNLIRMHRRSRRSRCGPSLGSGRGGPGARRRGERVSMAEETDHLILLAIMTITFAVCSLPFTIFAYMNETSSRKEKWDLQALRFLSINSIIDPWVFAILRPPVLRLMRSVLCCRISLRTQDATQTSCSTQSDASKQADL
# Prostaglandin E2 receptor EP4 subtype, sequence (P35408 whole entry): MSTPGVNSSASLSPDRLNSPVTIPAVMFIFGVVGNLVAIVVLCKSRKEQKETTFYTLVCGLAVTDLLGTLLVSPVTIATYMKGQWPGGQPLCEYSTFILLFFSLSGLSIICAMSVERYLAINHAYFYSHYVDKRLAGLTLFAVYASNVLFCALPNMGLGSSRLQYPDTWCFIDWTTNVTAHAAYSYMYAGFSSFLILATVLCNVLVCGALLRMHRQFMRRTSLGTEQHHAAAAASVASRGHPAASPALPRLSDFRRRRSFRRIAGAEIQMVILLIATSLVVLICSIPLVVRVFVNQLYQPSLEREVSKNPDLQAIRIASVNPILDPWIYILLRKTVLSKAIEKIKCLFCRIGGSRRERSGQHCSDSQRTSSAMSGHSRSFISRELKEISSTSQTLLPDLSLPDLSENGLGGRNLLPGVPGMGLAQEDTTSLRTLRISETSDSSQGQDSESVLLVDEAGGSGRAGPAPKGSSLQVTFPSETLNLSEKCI
# Prostaglandin F2-alpha receptor, sequence (P43088 whole entry): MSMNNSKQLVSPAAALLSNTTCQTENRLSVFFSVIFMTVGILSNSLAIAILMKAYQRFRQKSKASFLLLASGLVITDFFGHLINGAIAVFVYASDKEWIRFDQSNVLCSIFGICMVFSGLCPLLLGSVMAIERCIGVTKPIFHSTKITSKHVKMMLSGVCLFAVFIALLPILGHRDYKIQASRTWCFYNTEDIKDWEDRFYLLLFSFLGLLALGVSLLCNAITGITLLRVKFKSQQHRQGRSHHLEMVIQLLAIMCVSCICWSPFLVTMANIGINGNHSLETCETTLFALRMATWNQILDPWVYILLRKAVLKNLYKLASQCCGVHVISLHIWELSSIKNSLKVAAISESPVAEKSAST
# Prostacyclin receptor, sequence (P43119 whole entry): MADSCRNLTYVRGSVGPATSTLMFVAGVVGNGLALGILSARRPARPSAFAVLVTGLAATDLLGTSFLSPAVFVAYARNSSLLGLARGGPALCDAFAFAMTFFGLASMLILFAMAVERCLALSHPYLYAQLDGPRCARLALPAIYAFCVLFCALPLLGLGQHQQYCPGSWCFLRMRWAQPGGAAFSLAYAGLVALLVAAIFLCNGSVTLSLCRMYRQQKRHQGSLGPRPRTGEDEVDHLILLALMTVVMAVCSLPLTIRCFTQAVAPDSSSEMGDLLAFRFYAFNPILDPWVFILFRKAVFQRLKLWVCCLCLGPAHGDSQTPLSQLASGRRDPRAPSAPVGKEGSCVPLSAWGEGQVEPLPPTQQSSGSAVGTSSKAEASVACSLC
Compound,Ki [1],Ki [2],clearance [4],Ki (Thromboxane A2 receptor),Ki [5],bioavailability [6],half-life [7],Ki [8],ED50 (Rattus norvegicus [9]),Ki [10],ED50 (Rattus norvegicus [12]),Ki (Prostacyclin receptor),Ki [13],Ki [14],further results
O=C(O)/C=C/c1ccccc1Cc1ccc2cc(OCc3ccccc3)ccc2c1,> 40000 nM,3.2 nM (antagonist),3.1 mL/min,> 500 nM,> 500 nM,59%,3 h,46 nM (antagonist),> 10 mg/kg,82 nM (antagonist),4.6 mg/kg,> 500 nM,> 100000 nM,> 15000 nM,Activity (Rattus norvegicus [3]): 11 µM; Cmax [11]: 28 µM
COc1ccc(Br)cc1S(=O)(=O)NC(=O)/C=C/c1ccccc1Cc1ccc2ccccc2c1,> 50000 nM,0.6 nM (antagonist),1 mL/min,> 500 nM,> 500 nM,72%,4 h,6.9 nM (antagonist),3.3 mg/kg,> 500 nM,3.3 mg/kg,> 500 nM,39000 nM,890 nM (antagonist),Activity (Rattus norvegicus [15]): 32 µM; metabolised [16]: 36%; Kb [17]: 0.6 nM; remaining at 3 h [18]: 30%; Cmax [19]: 50 µM
